MEKK3 PB1 HTS: raises or lowers MEK5 binding to the human MEKK3 PB1 domain; hit rate 1.4% among 290,000; AID 1529; binding response (% of control), % at 10 µM; Q99759; bead-based flow cytometry, Alexa488-MEK5 binding to MEKK3; actives lie on both sides; 0 = blocked by unlabeled MEK5, 100 = vehicle;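 active means binding response more than 3 SD above or below the average of its plate-row segment, actives on both sides; inconclusive means wells at one plate position flagged as instrument error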;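 further: Alexa488 bead fluorescence after subtracting the streptavidin-only scavenger bead signal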
UBC13 inh: human UBC13 polyubiquitination inhibition | hit rate 0.47% among 330,000 | P61088 | AID 485273 | inhibition, % at 20 µM | UBC13 polyubiquitin chain formation, TR-FRET; in the data active means inhibition above about 45%, passing the limit was not always enough; inconclusive means no clear call, values can overlap the other calls
MEKK2 WT-MEK5: raises or lowers MEK5 binding to wildtype human MEKK2 PB1 domain. Q9Y2U5. bead flow cytometry, Alexa488-MEK5 binding to MEKK2 WT; actives lie on both sides. hit rate 1.1% among 290,000. binding response (% of control), % at 10 µM; in the data active means binding response below about 67% or above about 130%; inconclusive means no clear call, values can overlap the other calls; inactive means in between
Apaf1 inhib: human Apaf-1 inhibition | inhibition, % at 20 µM | reconstituted apoptosome caspase-3 activity, DEVD-Rh110 fluorescence | AID 489030 | O14727 | hit rate 0.71% among 330,000; active means inhibition of at least 40% at 20 µM;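 further: plate controls were DMSO wells for no effect and DEVD-CHO caspase inhibitor wells for full effect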
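System – cell-free apoptosome with Apaf-1, procaspase-3 and caspase-9 · Buffer or medium – pH 7.5 Hepes buffer with CHAPS, BSA, DTT · Also added – cytochrome c with DEVD-Rh110 · Times – 30 min compound preincubation, 50 min activation, room temperature · Technique – Rh110 fluorescence intensity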
DSG3 Ab inh: human desmoglein-3 autoantibody binding inhibition | hit rate 0.48% among 310,000 | AID 588358 | binding (percent of control), % at 10 µM | DSG3-coupled beads, scFv-anti-DSG3-GFP binding, flow cytometry; hits give low values | P32926;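 active means binding more than 3 SD below its plate's average and above zero; inconclusive means below that plate limit but binding exactly zero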;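 further: hits lower antibody fragment binding to DSG3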
Target sequence (P32926 whole entry, looked up, the tested form may be a part): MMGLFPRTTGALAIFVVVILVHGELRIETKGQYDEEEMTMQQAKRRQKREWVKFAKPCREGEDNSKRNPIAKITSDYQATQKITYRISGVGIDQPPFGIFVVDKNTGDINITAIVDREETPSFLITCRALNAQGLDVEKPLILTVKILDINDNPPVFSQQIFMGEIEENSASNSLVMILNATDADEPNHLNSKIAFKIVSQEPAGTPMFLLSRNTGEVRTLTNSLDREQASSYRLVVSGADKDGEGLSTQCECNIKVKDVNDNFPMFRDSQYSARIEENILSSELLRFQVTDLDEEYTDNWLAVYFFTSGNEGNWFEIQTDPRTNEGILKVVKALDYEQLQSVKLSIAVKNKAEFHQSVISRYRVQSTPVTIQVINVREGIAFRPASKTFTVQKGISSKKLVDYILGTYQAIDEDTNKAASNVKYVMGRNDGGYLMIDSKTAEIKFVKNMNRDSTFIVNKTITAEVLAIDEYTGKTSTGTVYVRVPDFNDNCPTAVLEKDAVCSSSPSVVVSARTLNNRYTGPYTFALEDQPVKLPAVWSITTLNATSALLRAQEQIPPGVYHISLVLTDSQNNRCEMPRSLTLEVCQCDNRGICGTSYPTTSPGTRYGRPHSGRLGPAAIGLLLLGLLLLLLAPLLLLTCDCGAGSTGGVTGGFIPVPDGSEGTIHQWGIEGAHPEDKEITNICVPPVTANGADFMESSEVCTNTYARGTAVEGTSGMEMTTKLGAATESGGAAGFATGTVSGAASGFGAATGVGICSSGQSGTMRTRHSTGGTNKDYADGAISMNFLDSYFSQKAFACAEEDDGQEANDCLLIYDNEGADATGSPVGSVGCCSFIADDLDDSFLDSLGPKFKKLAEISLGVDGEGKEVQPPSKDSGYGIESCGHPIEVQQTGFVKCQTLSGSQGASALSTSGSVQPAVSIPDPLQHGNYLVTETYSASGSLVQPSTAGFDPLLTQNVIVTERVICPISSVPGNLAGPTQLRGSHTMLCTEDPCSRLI
MEKK2mut PB1 HTS: signal of MEK5 binding to mutant human MEKK2 PB1 domain | bead flow cytometry, Alexa488-MEK5 binding to MEKK2 mutant | percent response, % at 10 µM | hit rate 0.35% among 290,000; in the data active means percent response above about 24%, passing the limit was not always enough
Casp3 UBC13 ctr: counter-screen for UBC13 inhibitors: human caspase-3 inhibition. Recombinant caspase-3, Caspase-Glo 3/7 luminescence, 60 min. hit rate 4% among 1,400. inhibition, % at 20 µM. shares compounds with UBC13 inh. AID 488856;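 active means mean inhibition across replicates above about 26%, limit read from the data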;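 further: plate controls were DMSO with caspase-3 for no effect and DMSO wells lacking enzyme for full effect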
UBC13 conf: confirmation of human UBC13 polyubiquitin inhibitors; hit rate 68% among 1,400; shares compounds with UBC13 inh; UBC13 polyubiquitination, TR-FRET, biochemical; inhibition, % at 10 µM; in the data active means inhibition above about 45%; inconclusive means no clear call, values can overlap the other calls
* hit, by the source's call; ? = inconclusive; . = no result shown; [ ] = another dose, or the depositor's remark. A selection: hits, their analogues and other compounds. The true share with any hit is near 3.2%.

SMILES | MEKK3 PB1 HTS | UBC13 inh | MEKK2 WT-MEK5 | Apaf1 inhib | DSG3 Ab inh | MEKK2mut PB1 HTS | Casp3 UBC13 ctr | UBC13 conf
O=C(Nc1ccc2c(c1)OCCO2)C(=O)c1c[nH]c2ccccc12 | 106 | 3 | 104 | -2 | . | 9 | . | .
CN1C(=O)NC(=O)C1c1ccccc1 (stereo unspecified) | . | . | . | . | 118 | . | . | .
NC(=O)c1nsc(C(=O)N(c2cccc(F)c2)C(C(=O)NC2CCCC2)c2ccco2)c1N (stereo unspecified) | 1.0*[inhibitor] | 53* | 0.0*[inhibitor] | 2 | 97 | -37 | -1 | 33
CC(C)c1ccc(OCC(=O)NNC(=S)NC(=O)C2CC2)cc1 | 103 | 62* | 105 | 6 | . | 5 | -1 | 99*
CCOC(=O)c1c(-c2ccccc2)oc2ccc(OCC(O)CN(C)C)cc12 (stereo unspecified) | 107 | 47* | 162* | 19 | . | 25* | -4 | 52*
COc1ccc(-c2csc(NC(C)c3nc4cc(C(=O)NCCCO)ccc4n3Cc3ccc(C)cc3)n2)cc1 (stereo unspecified) | 106 | 53* | 110 | 11 | 106 | 3 | -3 | 23
Cc1ccc(S(=O)(=O)N2CC3(O)CN(C(=O)OC(C)C)N(C(=O)OC(C)C)CC3(OC(=O)Nc3cccs3)C2)cc1 (stereo unspecified) | . | . | . | . | 106 | . | . | .
CCN1CCN(c2cc(C)c3cc(NC(=S)NCc4cccs4)ccc3n2)CC1 | 89 | 5 | 133 | 7 | 102 | 4 | . | .
Cc1nnc(NC(=O)C2CCN(S(=O)(=O)c3ccc(F)c(Cl)c3)CC2)o1 | . | -6 | . | 8 | 92 | . | . | .
O=C(O)c1ccn(CSc2cc(Cl)ccc2Cl)n1 | . | 4 | . | 1 | 97 | . | . | .
O=C(Nc1nnc(S(=O)(=O)N2CCN(c3ccc(F)cc3)CC2)s1)c1ccco1 | 100 | 13 | 100 | 0 | 103 | 2 | . | .
Cc1ccc2c(c1)c(N=NC(N)=S)c(O)n2Cc1ccccc1 | 87 | 79* | 92 | 0 | 107 | -2 | 0 | 46*
O=C(c1ccc(-c2cc(O)c3ncccc3c2)cc1)N1CCNCC1 | . | 114* | . | 18 | 99 | . | -4 | 117*
N#Cc1c(N)n(-c2cccc(O)c2)c2nc3ccccc3nc12 | 101 | 6 | 102 | -17 | 88 | 2 | . | .
COc1ccc(C)cc1NC(=O)c1ccc2c(c1)C(=O)N(Cc1ccncc1)C2=O | . | 19 | . | -7 | 101 | . | . | .
CCSc1nc(-c2ccccc2)c2cc(Cl)ccc2n1 | 104 | 49* | 96 | 7 | 88 | -1 | -3 | ?
CC(NS(=O)(=O)c1cccc(Cl)c1F)[C@H](O)c1ccccc1 (stereo partly specified) | . | . | . | . | 100 | . | . | .
Nc1ncc(Br)cc1S(=O)(=O)Nc1cc(C(F)(F)F)cc(C(F)(F)F)c1 | 94 | -21 | 88 | 17 | 96 | -2 | . | .
CC1(C)CC(=O)C=C(c2ccc(-c3ccccc3)cc2)C1 | . | 1 | . | 0 | 76 | . | . | .
C[C@]12CCC(=O)C=C1C=C[C@@H]1[C@@H]2CC[C@@]2(C)[C@H]1CC[C@@]21CCC(=O)O1 | 106 | 76* | 107 | 2 | 96 | 6 | -1 | 8
COc1ccc(-c2nnc(SCC(=O)Nc3cc(F)ccc3C)o2)cc1 | 95 | 47* | 93 | 2 | 104 | -3 | -1 | 35
CCOc1cc(CNc2ccc(O)cc2)cc(Br)c1OCc1ccccc1F | 99 | -4 | 102 | 17 | 132 | -3 | . | .
CCC1(c2ccc(F)cc2)NC(=O)N(CC(=O)Nc2cccnc2Cl)C1=O (stereo unspecified) | . | -12 | . | 1 | 122 | . | . | .
CCCCC1CCC(C(=O)N(CCC(C)C)c2c(N)n(CCCC)c(=O)[nH]c2=O)CC1 (stereo unspecified) | . | . | . | . | 97 | . | . | .
O=c1[nH]c2cc(F)ccc2c2ccc(F)cc12 | . | . | . | . | 98 | . | . | .
SMILES | MEKK3 PB1 HTS | UBC13 inh | MEKK2 WT-MEK5 | Apaf1 inhib | DSG3 Ab inh | MEKK2mut PB1 HTS | Casp3 UBC13 ctr | UBC13 conf
Cc1cccc(C)c1NC(=O)CN(C)C(=O)COc1cccc2c1OC(C)(C)C2 | . | -9 | . | 6 | 101 | . | . | .
CCN(CC)Cc1cc2[nH]c3c4ccc(Cl)cc4ncc3c2cc1OC | 96 | 67* | 163* | 21 | 103 | 38* | 2 | 10
CCCn1nnc(NC(=O)c2cccc(Cl)c2)n1 | 110 | -1 | 104 | 0 | 110 | 5 | . | .
CC(OC(=O)/C(C#N)=C/c1ccco1)C(=O)N(C)c1ccccc1 (stereo unspecified) | . | -23 | . | 6 | 110 | . | . | .
CC1CCCCN1CCNC(=O)c1cc2c(=O)n(C)c3ccccc3c2n1C (stereo unspecified) | 95 | 46* | 104 | 15 | 152 | -6 | 2 | 46*
Cc1ccc(OCC(=O)NNC(=S)NC(=O)C2CC2)c(C)c1 | 102 | 85* | 101 | -5 | . | 1 | 2 | 106*
CN1CCc2c(sc3c2C(=O)NC(c2cccc(OC(=O)c4cccs4)c2)N3)C1 (stereo unspecified) | . | 0 | . | 22 | 118 | . | . | .
Cc1ccc(C)c(OCC(O)CN2CCN(CCN3C(=O)c4cccc5cccc(c45)C3=O)CC2)c1 (stereo unspecified) | 106 | 84* | 116 | 19 | 106 | 6 | 3 | 101*
CCCC(C)n1[nH]c(=O)cc1N (stereo unspecified) | 92 | 0 | 96 | 1 | 109 | -3 | . | .
NCc1cc2c3c(c1)CCCN3CCC2 | 101 | 54* | 119 | -15 | 89 | 18 | -2 | 19
CCC(=O)NC(=S)NNC(=O)c1ccc(O)cc1 | 102 | 86* | 102 | 2 | 109 | 1 | 4 | 101*
Cn1c(=O)cc(SCC(=O)NCCCN2CCN(c3ccc(F)cc3)CC2)c2ccccc21 | 120 | 82* | 131 | 12 | . | 10 | -2 | ?
Cc1ccc(C2(C)NC(=O)N(CC(=O)N3CCN(C(=O)c4cccs4)CC3)C2=O)cc1 (stereo unspecified) | . | -15 | . | 3 | 101 | . | . | .
O=S(=O)(c1ccccc1)N1N=C(c2ccccc2)CC1c1ccccc1F (stereo unspecified) | 95 | 5 | 97 | 14 | 90 | 0 | . | .
CN(C)C(=O)c1ccc(NC(=O)c2cccc(-n3cnnn3)c2)cc1 | . | . | . | . | 104 | . | . | .
CN1CCc2c(sc(/N=C/c3c[nH]c4ccccc34)c2C(N)=O)C1 | 93 | 85* | 112 | -1 | 116 | 3 | 2 | -10
COc1cccc(S(=O)(=O)N(C)C[C@H]2OCc3cnnn3CCCC(=O)N([C@H](C)CO)C[C@H]2C)c1 | . | . | . | . | 107 | . | . | .
COCCCn1c(N)c(-c2nc3ccccc3n2C)c2nc3ccccc3nc21 | 104 | 62* | 103 | -2 | 102 | 5 | -1 | 59*
OC(COc1ccccc1)CN1CCCCC1 (stereo unspecified) | . | . | . | . | 96 | . | . | .
